# Results: ChEMBL document CHEMBL4823270, “A first-in-class anticancer dual HDAC2/FAK inhibitors bearing hydroxamates/benzamides capped by pyridinyl-1,2,4-triazoles” (Eur J Med Chem, 2021)
# Activity calls are given as the source filed them. The calls are words filed in the database; no cut-off is given here.
# Tests used:
# Histone deacetylase 2 [1] = target: T1, Histone deacetylase 2 (Homo sapiens, UniProt Q92769); test: Inhibition of HDAC2 in human CAKI-1 cells assessed as reduction in HDAC2 expression by Western blot analysis; type: cell-based
# Method in brief: (§1)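 40 μg protein (Bradford) resolved by SDS-PAGE, transferred to PVDF, blocked 1 h in milk or BSA. Primary antibody overnight, HRP secondary 1 h, ECL detection; β-actin as loading control.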
# Histone deacetylase 2 [2] = target: T1, Histone deacetylase 2; test: Inhibition of HDAC2 in human A498 cells assessed as reduction in HDAC2 expression by Western blot analysis; type: cell-based; method in brief: as §1
# CAKI-1 [3] = test: Induction of apoptosis in human CAKI-1 cells at 1.5 uM measured after 24 hrs by Annexin-V/propidium iodide staining based flow cytometry relative to control; type: functional
# Method in brief: (§2)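 Cells in supplemented medium with 10% FBS at 37 °C, 5% CO2, exposed to 0.75 or 1.5 μM compound, or DMSO as negative control, for 24 h. Apoptosis assessed by annexin V/PI staining per kit instructions, then flow cytometry; apoptotic cell percentage quantified against control.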
# Focal adhesion kinase 1 = Focal adhesion kinase 1 (Homo sapiens, UniProt Q05397); test: Inhibition of FAK in human CAKI-1 cells assessed as reduction in FAK phosphorylation by Western blot analysis; type: cell-based; method in brief: as §1
# A498 [4] = test: Induction of apoptosis in human A498 cells at 0.75 to 1.5 uM measured after 24 hrs by Annexin-V/propidium iodide staining based flow cytometry relative to control; type: functional; conditions: dose 0.75-1.5 µM; method in brief: as §2
# A498 [5] = test: Induction of apoptosis in human A498 cells assessed as activation of caspase-8 measured after 24 hrs by ELISA relative to control; type: functional
# A498 [6] = test: Induction of apoptosis in human A498 cells assessed as activation of caspase-3 measured after 24 hrs by ELISA relative to control; type: functional
# Method in brief: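 A-498 lysates were assayed for active caspase-3 protein by ELISA. Samples or standards were incubated 2 h at room temperature, then caspase-3 (active) detection antibody for 1 h, anti-rabbit IgG-HRP for 30 min, and chromogen for 30 min. After the stop solution, the plate was read and values were taken from a fitted standard curve in pg/ml versus a negative control.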
# CAKI-1 [7] = test: Antiproliferative activity against human CAKI-1 cells assessed as cell growth inhibition incubated for 24 hrs by MTT assay; type: functional, cell-based; conditions: CAKI-1, 24 h
# Histone deacetylase 8 = target: T2, Histone deacetylase 8 (Homo sapiens, UniProt Q9BY41); test: Inhibition of human full-length recombinant C-terminal His-tagged HDAC8 expressed in baculovirus infected Sf9 insect cells preincubated for 5 mins followed by HDAC substrate addition and further incubated for 45 mins by fluorescence microplate reader assay
# T2 sequence (Q9BY41 whole entry): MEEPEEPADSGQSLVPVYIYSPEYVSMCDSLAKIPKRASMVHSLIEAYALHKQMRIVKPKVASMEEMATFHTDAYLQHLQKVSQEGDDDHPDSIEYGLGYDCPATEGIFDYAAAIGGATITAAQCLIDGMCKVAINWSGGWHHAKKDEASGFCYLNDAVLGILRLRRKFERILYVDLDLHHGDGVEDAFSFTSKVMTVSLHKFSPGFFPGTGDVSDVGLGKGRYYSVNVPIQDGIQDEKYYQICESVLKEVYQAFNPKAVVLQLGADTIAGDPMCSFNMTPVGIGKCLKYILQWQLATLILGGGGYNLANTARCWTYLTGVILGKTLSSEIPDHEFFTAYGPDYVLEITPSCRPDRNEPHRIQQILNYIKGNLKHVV
# A498 [8] = test: Induction of cell cycle arrest in human A498 cells assessed as decrease in cell population at G1 phase at 1.5 uM incubated for 24 hrs by propidium iodide based flow cytometry analysis; type: functional
# Method in brief: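 Cells at 1 × 10^5/mL treated with 0.75 or 1.5 μM compound or DMSO (negative control) for 24 h, harvested and washed in PBS. Fixed by dropwise ice-cold 80% ethanol with vortexing, held overnight, washed twice, PI-stained 20 min in the dark. Phase distribution read by flow cytometry.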
# T1 sequence (Q92769 whole entry): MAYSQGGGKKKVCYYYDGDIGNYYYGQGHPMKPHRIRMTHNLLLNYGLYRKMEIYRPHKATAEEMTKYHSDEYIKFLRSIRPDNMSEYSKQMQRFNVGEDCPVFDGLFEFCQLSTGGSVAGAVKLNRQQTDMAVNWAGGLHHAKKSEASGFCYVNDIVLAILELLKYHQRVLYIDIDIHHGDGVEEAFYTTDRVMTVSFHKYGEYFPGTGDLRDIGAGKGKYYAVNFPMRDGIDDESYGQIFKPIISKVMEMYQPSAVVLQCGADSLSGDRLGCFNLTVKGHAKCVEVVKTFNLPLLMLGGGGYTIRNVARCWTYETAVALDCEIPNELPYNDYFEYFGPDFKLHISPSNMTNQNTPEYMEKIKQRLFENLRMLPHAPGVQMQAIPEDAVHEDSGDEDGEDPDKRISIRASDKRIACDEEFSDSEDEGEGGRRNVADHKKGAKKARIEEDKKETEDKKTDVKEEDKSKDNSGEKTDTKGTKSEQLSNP
# Chain of Focal adhesion kinase 1 (Q05397 2-1052 limits assumed): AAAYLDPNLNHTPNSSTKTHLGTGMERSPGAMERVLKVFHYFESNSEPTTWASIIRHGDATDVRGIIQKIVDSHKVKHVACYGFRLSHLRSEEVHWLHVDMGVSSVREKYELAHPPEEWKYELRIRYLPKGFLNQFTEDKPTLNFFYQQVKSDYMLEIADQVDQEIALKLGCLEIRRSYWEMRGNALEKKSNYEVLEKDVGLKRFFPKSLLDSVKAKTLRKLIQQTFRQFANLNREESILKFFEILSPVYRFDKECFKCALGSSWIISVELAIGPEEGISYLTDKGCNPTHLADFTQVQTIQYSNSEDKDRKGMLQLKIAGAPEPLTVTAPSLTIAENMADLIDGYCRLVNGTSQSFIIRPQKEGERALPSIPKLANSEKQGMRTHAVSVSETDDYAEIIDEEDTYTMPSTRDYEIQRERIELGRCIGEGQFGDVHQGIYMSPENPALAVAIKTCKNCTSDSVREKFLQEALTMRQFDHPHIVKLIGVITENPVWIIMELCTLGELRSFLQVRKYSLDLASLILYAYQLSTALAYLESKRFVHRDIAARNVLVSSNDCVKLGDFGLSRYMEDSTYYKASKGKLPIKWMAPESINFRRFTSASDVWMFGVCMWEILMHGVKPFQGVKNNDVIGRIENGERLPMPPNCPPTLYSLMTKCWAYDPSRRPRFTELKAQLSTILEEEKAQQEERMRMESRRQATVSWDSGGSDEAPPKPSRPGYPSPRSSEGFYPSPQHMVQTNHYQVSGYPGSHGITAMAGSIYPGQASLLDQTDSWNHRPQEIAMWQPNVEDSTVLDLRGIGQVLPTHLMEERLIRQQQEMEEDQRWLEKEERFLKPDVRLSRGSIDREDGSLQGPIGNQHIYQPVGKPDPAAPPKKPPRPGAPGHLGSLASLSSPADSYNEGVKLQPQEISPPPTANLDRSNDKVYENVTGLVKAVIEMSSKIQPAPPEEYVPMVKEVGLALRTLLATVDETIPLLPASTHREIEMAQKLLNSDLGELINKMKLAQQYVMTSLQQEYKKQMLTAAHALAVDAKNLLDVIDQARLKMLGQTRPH
structure (smiles),measurement,setting,value
Cn1c(SCCCCCC(=O)NO)nnc1-c1ccncc1,inhibition,Histone deacetylase 2 [1],Active
same,inhibition,Histone deacetylase 2 [2],Active
same,Activity,CAKI-1 [3],37%
same,inhibition,Focal adhesion kinase 1,Active
same,Activity,A498 [4],50%
same,fold change (FC),A498 [5],3
same,fold change (FC),A498 [6],11
same,IC50,CAKI-1 [7],1.23 µM
same,IC50,Histone deacetylase 8,7.1 µM
same,Activity,A498 [8],Active
